ChEMBL document CHEMBL1649151, “Urinary bactericidal activity of Doripenem versus that of levofloxacin in patients with complicated urinary tract infections or pyelonephritis” (Antimicrob Agents Chemother, 2009)
Values after ≈ are worked out from the molar mass of the structure shown.

Columns and labels:
[1] = test system: Escherichia coli; assay: Antimicrobial activity against Escherichia coli 1889646 B-F isolated from patient with pyelonephritis assessed as >3-log reduction in urinary bacterial titer after 4 hrs; format: functional, Urine
Summary of the method: (§1)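 Urine was collected on day 3 of i.v. therapy (steady state) over 4-h intervals from infusion start (0–4 to 20–24 h), stored at –80°C and sterile filtered. It was serially diluted twofold (1:0 up to 1:131,072) in the patient's own pre-dose drug-free urine. Microdilution used a final inoculum of 1.0 x 10^6 to 9.5 x 10^6 CFU/ml, incubated 18 h at 37°C in air. 10 µl was subcultured onto 5% blood Columbia agar for 24 h at 37°C. The bactericidal endpoint was >99.9% (>3-log) kill, reported as a reciprocal titer.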

[2] = test system: Escherichia coli; assay: Antimicrobial activity against Escherichia coli 1780063 B-A isolated from patient with pyelonephritis assessed as >3-log reduction in urinary bacterial titer after 8 hrs; format: functional, Urine
Summary of the method: (§2)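 Urine was collected before dosing and on day 3 of i.v. therapy (steady state), in 4-h intervals from infusion start (0–4 to 20–24 h), stored at −80°C and sterile filtered. It was serially diluted twofold (1:0 to 1:131,072) in the patient's drug-free pre-dose urine. Microdilution used an inoculum of 1.0 x 10^6–9.5 x 10^6 CFU/ml, incubated 18 h at 37°C, then subcultured 24 h on blood agar. The endpoint was >99.9% kill, reported as reciprocal titer.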

[3] = test system: Escherichia coli; assay: Antimicrobial activity against Escherichia coli 1949826 B-L isolated from patient with pyelonephritis assessed as >3-log reduction in urinary bacterial titer after 16 hrs; format: functional, Urine
Summary of the method: (§3)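 Patient urine was collected on day 3 of i.v. therapy (steady state) over 4-h intervals after infusion start, stored at –80°C, and sterile filtered. It was twofold serially diluted (1:0 to 1:131,072) in the patient's own pre-dose drug-free urine, inoculated to 1.0 x 10^6–9.5 x 10^6 CFU/ml, and incubated for 18 h at 37°C. Subcultures were grown on blood agar for 24 h. The UBT is the reciprocal of the highest dilution giving >99.9% kill.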

[4] = test system: Escherichia coli; assay: Antimicrobial activity against Escherichia coli 2297257 B-W isolated from patient with pyelonephritis assessed as >3-log reduction in urinary bacterial titer after 16 hrs; format: functional, Urine
[5] = test system: Escherichia coli; assay: Antimicrobial activity against Escherichia coli 1949826 B-L isolated from patient with pyelonephritis by Etest; format: functional
[6] = test system: Escherichia coli; assay: Antimicrobial activity against Escherichia coli 1889645 B-I isolated from patient with pyelonephritis assessed as >3-log reduction in urinary bacterial titer after 24 hrs; format: functional, Urine; summary of the method: as §1
[7] = test system: Staphylococcus haemolyticus; assay: Antimicrobial activity against Staphylococcus haemolyticus 1949819 B-M isolated from patient with pyelonephritis by Etest; format: functional
[8] = test system: Serratia marcescens; assay: Antimicrobial activity against Serratia marcescens 2297260 B-U isolated from patient with pyelonephritis assessed as >3-log reduction in urinary bacterial titer after 12 hrs; format: functional, Urine
[9] = test system: Staphylococcus aureus; assay: Antimicrobial activity against Staphylococcus aureus 1889640 A-Z isolated from patient with pyelonephritis by Etest; format: functional
[10] = test system: Pseudomonas aeruginosa; assay: Antimicrobial activity against Pseudomonas aeruginosa 2062713 B-Q isolated from patient with pyelonephritis assessed as >3-log reduction in urinary bacterial titer after 16 hrs; format: functional, Urine
[11] = test system: Enterococcus faecalis; assay: Antimicrobial activity against Enterococcus faecalis 2297262-10 B-V isolated from patient with pyelonephritis assessed as >3-log reduction in urinary bacterial titer after 12 hrs; format: functional, Urine; summary of the method: as §2
[12] = test system: Pseudomonas aeruginosa; assay: Antimicrobial activity against Pseudomonas aeruginosa 2062713 B-Q isolated from patient with pyelonephritis assessed as >3-log reduction in urinary bacterial titer after 24 hrs; format: functional, Urine
[13] = test system: Escherichia coli; assay: Antimicrobial activity against Escherichia coli 1655646 A-Y isolated from patient with pyelonephritis assessed as >3-log reduction in urinary bacterial titer after 4 hrs; format: functional, Urine; summary of the method: as §2
[14] = test system: Escherichia coli; assay: Antimicrobial activity against Escherichia coli 1821386 B-D isolated from patient with pyelonephritis assessed as >3-log reduction in urinary bacterial titer after 8 hrs; format: functional, Urine; summary of the method: as §1
[15] = test system: Staphylococcus epidermidis; assay: Antimicrobial activity against Staphylococcus epidermidis 2297262-9 B-V isolated from patient with pyelonephritis assessed as >3-log reduction in urinary bacterial titer after 12 hrs; format: functional, Urine
[16] = test system: Escherichia coli; assay: Antimicrobial activity against Escherichia coli 2062716 B-R isolated from patient with pyelonephritis assessed as >3-log reduction in urinary bacterial titer after 4 hrs; format: functional, Urine; summary of the method: as §3
[17] = test system: Serratia marcescens; assay: Antimicrobial activity against Serratia marcescens 2297260 B-U isolated from patient with pyelonephritis assessed as >3-log reduction in urinary bacterial titer after 4 hrs; format: functional, Urine
[18] = test system: Pseudomonas aeruginosa; assay: Antimicrobial activity against Pseudomonas aeruginosa 2062713 B-Q isolated from patient with pyelonephritis assessed as >3-log reduction in urinary bacterial titer after 20 hrs; format: functional, Urine
[19] = test system: Staphylococcus epidermidis; assay: Antimicrobial activity against Staphylococcus epidermidis 1949822 B-J isolated from patient with pyelonephritis assessed as >3-log reduction in urinary bacterial titer after 24 hrs; format: functional, Urine

| Structure (SMILES) | urinary bactericidal titer [1] | urinary bactericidal titer [2] | urinary bactericidal titer [3] | urinary bactericidal titer [4] | MIC [5] | urinary bactericidal titer [6] | MIC [7] | urinary bactericidal titer [8] | MIC [9] | urinary bactericidal titer [10] | urinary bactericidal titer [11] | urinary bactericidal titer [12] | urinary bactericidal titer [13] | urinary bactericidal titer [14] | urinary bactericidal titer [15] | urinary bactericidal titer [16] | urinary bactericidal titer [17] | urinary bactericidal titer [18] | urinary bactericidal titer [19] |
| --- | --- | --- | --- | --- | --- | --- | --- | --- | --- | --- | --- | --- | --- | --- | --- | --- | --- | --- | --- |
| C[C@@H](O)[C@H]1C(=O)N2C(C(=O)O)=C(S[C@@H]3CN[C@H](CNS(N)(=O)=O)C3)[C@H](C)[C@H]12 [DORIPENEM] | 65500 reciprocal titer | 1024 reciprocal titer | 32800 | 4096 reciprocal titer | 0.03 µg/mL (≈ 0.0713 µM) | 4096 reciprocal titer | 1 µg/mL (≈ 2.38 µM) | – | – | – | – | – | – | – | – | – | – | – | – |
| C[C@H]1COc2c(N3CCN(C)CC3)c(F)cc3c(=O)c(C(=O)O)cn1c23.C[C@H]1COc2c(N3CCN(C)CC3)c(F)cc3c(=O)c(C(=O)O)cn1c23.O [LEVOFLOXACIN] | – | – | – | – | – | – | – | 128 reciprocal titer | 0.06 µg/mL | 4 reciprocal titer | 0 reciprocal titer | 2 reciprocal titer | 2048 reciprocal titer | 8192 reciprocal titer | 4 reciprocal titer | 1024 reciprocal titer | 512 reciprocal titer | 4 reciprocal titer | 1 reciprocal titer |
